# Compounds with a hit are over-represented: about 1.8% of the library has one in this group of screens.
# TCR-CD3 inh: inhibitors of human TCR-CD3 interaction | inhibition, % at 9.4 µM | 360,000 tested, 0.37% active | AID 651800 | TAMRA-labeled TCR probe fluorescence, biochemical;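 note: recombinant mutant TCR 2C K166C tagged with TAMRA read by polarization; 0% = receptor in buffer alone and 100% = receptor with positive control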
# PME-1 inh: blocks human protein phosphatase methylesterase 1 | Q9Y570 | recombinant PME-1, FP-Rh probe fluorescence polarization | inhibition, % at 5.9 µM | 320,000 tested, 0.53% active;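 active = inhibition above the campaign mean of all compounds plus 3 SD, cut at about 26% in these data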;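 note: competitive labeling of PME-1 active site by serine hydrolase directed probe; 0% = PME-1 with DMSO and 100% = wells lacking PME-1 enzyme; inhibitors block probe labeling so polarization falls and inhibition rises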
# SIAE primary: blocks human sialic acid acetylesterase. AID 1053197. 370,000 tested, 0.69% active. SIAE FP-Rh probe binding, fluorescence polarization. inhibition, % at 9.66 µM;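 active = inhibition above a cutoff: mean of compounds within the control limits plus 3 SD of those, cut at about 17% in these data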;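 note: 0% = plate median of compound wells and 100% = probe without SIAE protein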
# HTRA1 inh: blocks human HTRA1 serine peptidase; inhibition, % at 5.96 µM; recombinant HTRA1, FP-rhodamine activity-based probe, fluorescence polarization; Q92743; AID 504803; 340,000 tested, 0.5% active; in the data active = inhibition above about 36%;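 note: 0% = enzyme with DMSO and 100% = wells lacking enzyme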
# Target sequence (Q92743 whole entry, looked up): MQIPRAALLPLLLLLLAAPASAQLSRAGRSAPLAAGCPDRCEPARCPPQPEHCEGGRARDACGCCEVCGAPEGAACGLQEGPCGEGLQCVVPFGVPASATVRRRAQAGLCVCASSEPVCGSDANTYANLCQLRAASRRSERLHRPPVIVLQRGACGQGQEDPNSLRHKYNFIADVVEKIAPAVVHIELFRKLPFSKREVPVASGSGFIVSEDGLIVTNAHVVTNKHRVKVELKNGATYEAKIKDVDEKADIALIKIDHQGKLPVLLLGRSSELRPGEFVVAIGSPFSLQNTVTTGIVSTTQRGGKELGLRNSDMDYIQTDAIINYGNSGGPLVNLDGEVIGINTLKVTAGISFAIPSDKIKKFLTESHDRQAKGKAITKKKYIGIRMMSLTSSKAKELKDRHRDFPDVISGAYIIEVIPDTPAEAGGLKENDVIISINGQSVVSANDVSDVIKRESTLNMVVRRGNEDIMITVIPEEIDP
# mABHD4 FP: inhibitors of mouse ABHD4. purified mABHD4, FP-Rh probe fluorescence polarization. 370,000 tested, 0.54% active. inhibition, % at 8.92 µM. Q8VD66;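 active = inhibition exceeding the mean over every tested compound plus 3 SD, cut at about 30% in these data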;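 note: 0% = plate median of compound wells and 100% = S159A mutant with DMSO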
#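 Test system: mABHD4 protein | Buffer or medium: HEPES pH 7.0 buffer, 150 mM NaCl, 0.01% Pluronic F-127 | Probe or stimulus: FP-Rh fluorescent activity-based probe, added after compound pre-incubation | Timing: Pre-incubation 45 min, probe exposure 60 min, at 25 °C | Technique: Fluorescence polarization, excitation 525 nm, emission 598 nm, BODIPY TMR filters | Repeats: Single well per compound (singlicate)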
# Fam108B inh: Fam108B inhibition, counter-screen for RBBP9 inhibitors; recombinant Fam108B, FP-Rh probe fluorescence polarization; inhibition, % at 9.51 µM; 300,000 tested, 0.33% active; AID 1947;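 active = inhibition above the screen mean inhibition plus 3 SD, computed separately per campaign, cut at about 18% in these data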;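 note: inhibitors lower polarization as less probe binds the enzyme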
# BSA probe FL: counter-screen for TCR-CD3 interaction inhibitors: BSA probe | TAMRA-labeled BSA probe fluorescence counterscreen | AID 652035 | inhibition, % at 9.4 µM | 1,200 tested, 10% active | shares compounds with TCR-CD3 inh; in the data active = inhibition above about 23%;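 note: 0% = buffer low control and 100% = reference high control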
# TCR-CD3 inh conf: confirmation of human TCR-CD3 interaction inhibitors; TAMRA-labeled TCR probe fluorescence binding assay; inhibition, % at 9.4 µM; shares compounds with TCR-CD3 inh; 1,200 tested, 48% active
# ABHD4 confirm: confirmation of mouse ABHD4 inhibitors | shares compounds with mABHD4 FP | purified mABHD4, FP-Rh probe fluorescence polarization | inhibition, % at 8.92 µM | 1,800 tested, 55% active;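 active = mean inhibition across replicates above the hit cutoff set in the primary screen, cut at about 30% in these data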;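 note: 0% = wild-type ABHD4 with DMSO and 100% = catalytically dead S159A mutant with DMSO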
# SIAE confirm: human SIAE inhibition, confirmation; SIAE FP-Rh activity-based probe, fluorescence polarization; shares compounds with SIAE primary; inhibition, % at 9.66 µM; 2,300 tested, 13% active;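 active = mean inhibition of the replicates above the hit cutoff set in the primary screen, cut at about 17% in these data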;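 note: 0% = SIAE with DMSO and probe and 100% = probe without SIAE; inhibitors lower polarization as more probe stays unbound to SIAE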
# The depositor's hits bear a star; / = not tested or not shown; ! = a repeat was not active. Cut-off read from the data, not from the text of the source, unless noted: active = inhibition above about 19%; inactive = the rest.
SMILES,TCR-CD3 inh,PME-1 inh,SIAE primary,HTRA1 inh,mABHD4 FP,Fam108B inh,ABHD4 confirm,others
CC(NC(=O)Nc1ccc(O)cc1)(C(F)(F)F)C(F)(F)F,54*,6,26*,32,66*,0,2,BSA probe FL=4;TCR-CD3 inh conf=0;SIAE confirm=-3
C[C@@H]1CN([C@@H](C)CO)C(=O)c2cc(N(C)C)ccc2O[C@@H](C)CCCCO[C@@H]1CN(C)Cc1ccc2c(c1)OCO2,2,/,2,-3,-2,/,/,
CCc1ccccc1NC(=O)CN(C)C(=O)CSc1nnc(Nc2cccc(C)c2C)s1,3,6,6,-3,3,0,/,
Cn1ccc2c(/C=C/c3ccc(F)cc3)cc3c(c21)C1CCC3O1 (configuration not stated),3,/,-3,/,17,/,/,
O=C(CC1C(=O)NCCN1Cc1cccc(Oc2ccccc2)c1)NCc1cccnc1 (configuration not stated),-1,3,-1,-11,-1,-1,/,
Oc1ccc(/C=N/Nc2nccnc2Cl)c(O)c1,-4,2,-8,-2,43*,7,45*,
COc1ccc(Cn2cc(COC(=O)Nc3ccc(F)cc3)nn2)cc1,/,/,-1,/,0,/,/,
CCCCNc1c(-c2ccc(OC)c(SC(C)CC)c2)nc2cc(C)ccn12 (configuration not stated),-6,/,18*!,9,44*,/,65*,SIAE confirm=10
CC(C)C[C@H]1COc2cccc(F)c2S(=O)(=O)N1Cc1cn(Cc2ccc(C(F)(F)F)cc2)nn1,/,/,-7,/,2,/,/,
O=C1NN(c2cccc(Br)c2)C(=O)/C1=C\c1ccc(O)cc1,3,7,19*,-1,37*,4,41*,SIAE confirm=4
CC(C(=O)N1CCCCC1)N1C(=O)c2ccccc2C1=O (configuration not stated),-1,0,3,2,2,4,/,
O=C(Cc1csc(N2CCOCC2)n1)N/N=C/c1ccc(O)c(O)c1O,41*,/,31*,17,22,/,/,BSA probe FL=-15;TCR-CD3 inh conf=17;SIAE confirm=18*
CC(C)(C)C(=O)/C=C/Nc1ccccc1O,-1,0,3,8,30*,3,1,
c1ccc(Nc2nc(NCc3ccco3)c3ccccc3n2)cc1,-10,0,8,-28,21,4,/,
Cc1cc(NN=Cc2ccccn2)nc2c(C)cccc12,-3,/,1,/,2,/,/,
CC(=O)Oc1cc2c(C(C)=O)coc2c2ccccc12,7,6,-2,6,-1,-2,/,
COc1ccc(Br)cc1C1Nc2cccc3cccc(c23)N1,7,0,2,34,28,2,/,
Cc1ccc(C(=O)Nc2nc(-c3ccco3)c(-c3ccco3)s2)o1,31*,/,41*,5,36*,/,-13,BSA probe FL=-1;TCR-CD3 inh conf=0;SIAE confirm=-19
COC(=O)COc1ccc(NC(=O)C(c2ccccc2)c2ccccc2)cc1,-4,-4,1,-6,1,5,/,
COc1cc(/C=N/Nc2nc3ccccc3[nH]c2=O)ccc1O,0,12,14,0,8,3,/,
O=c1nc(/C=C/c2cccn2-c2ccc([N+](=O)[O-])cc2)cc(C(F)(F)F)[nH]1,-6,5,6,10,13,4,/,
Cn1ccc2c(N3CCCCCCC3)cc3c(c21)C1CCC3O1 (configuration not stated),91*,/,49*,/,40*,/,6,BSA probe FL=-3;TCR-CD3 inh conf=-1;SIAE confirm=6
COc1ccc2c(c1)Sc1ccccc1N2,-1,/,1,19,41*,/,20,
Cc1cc(O)ccc1N/C=C1\CCCC1=O,34*,24,46*,31,69*,8,17,BSA probe FL=3;TCR-CD3 inh conf=3;SIAE confirm=1
CC(=O)Oc1ccc2c(=O)c(Oc3ccccc3)coc2c1OC(C)=O,10,-4,20*,28,37*,3,15,SIAE confirm=3

# Bioassay records as filed in PubChem BioAssay.
